MrgX1 ag: agonists of human MrgX1 receptor, primary screen, HEK293 cells, Fluo-4 calcium flux. Mas-related G-protein coupled receptor member X1 (Homo sapiens), Q96LB2. Fluo-4 calcium fluorescence, agonist mode; stronger effect = higher value. B-score at 10 µM. 310,000 tested, 0.44% active. AID 588627, 2011;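 active means calcium response B-score plate-corrected fluorescence ratio at least 3 library SD, with starting fluorescence B-score inside 5 SD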
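Material: HEK293 cells stably expressing human MrgX1 receptor | Quantity: 15,000 cells per well | Times: Cells plated overnight, dye loaded 0.5 h 37 °C, 0.5 h room temperature | Measured by: Kinetic Fluo-4 NW fluorescence of intracellular calcium | Control set: Positive and negative controls per plate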
RGS4 act: RGS4 potentiators or activators, primary screen, cell-based, HEK293 M3R inducible RGS4, calcium flux | carbachol calcium flux Fluo4; stronger effect = lower value | B-score at 10 µM | 310,000 tested, 0.92% active | AID 463111, 2010;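 active means B-score of the integrated calcium signal more than 4 SD below the library mean, with starting fluorescence not abnormally high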;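 further: negative B-score means reduced calcium response which marks RGS4 activation or potentiation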
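Reagent: ECmax carbachol challenge; Test system: M3R-expressing HEK293 line, RGS4 induced by doxycycline; Schedule: overnight RGS4 induction, 30 min dye load 37 °C, 20 min compound RT; Detection: calcium dye Fluo4 fluorescence; Read-out: Agonist-evoked peak-minus-minimum fluorescence over baseline, integrated ratio, B score.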
MrgX1 allo act: positive allosteric modulators of MrgX1, primary screen, HEK293 cells, Fluo-4 calcium flux. B-score at 10 µM. 310,000 tested, 0.63% active. FDSS; stronger effect = higher value. Mas-related G-protein coupled receptor member X1 (Homo sapiens), Q96LB2;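 active means plate-corrected calcium response at least 3 library SD above typical, normal starting fluorescence, not activating the receptor alone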;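 further: compound read alongside a low EC10 to EC30 dose of BAM8-22 agonist; peak minus trough fluorescence over baseline measured at the second addition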
MrgX1 antagonist: antagonists of human MrgX1 receptor, primary screen, HEK293 cells, Fluo-4 calcium flux; Mas-related G-protein coupled receptor member X1 (Homo sapiens), Q96LB2; BAM8-22 antagonism; stronger effect = lower value; B-score at 10 µM; 310,000 tested, 1.3% active; AID 588676, 2011;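 active means calcium-response B-score plate-corrected more than 3 library SD below zero, starting fluorescence within 5 deviations, no agonist response on first addition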;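 further: peak minus trough fluorescence over baseline after final BAM8-22 challenge near maximal dose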
RGS4 inh: RGS4 inhibitors, primary screen, cell-based, HEK293 M3R inducible RGS4, calcium flux; B-score at 10 µM; Fluo-4 calcium flux; stronger effect = higher value; triggered by carbachol at its EC20; 310,000 tested, 0.45% active; AID 463165, 2010; Regulator of G-protein signaling 4 (Homo sapiens), P49798;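 active means B-score, a plate-corrected calcium signal, over three deviations above library mean, with baseline fluorescence within five deviations of library mean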;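 further: RGS4 expression induced by doxycycline in cells with stable M3 receptor; B-score is computed from the integrated fluorescence ratio over baseline after carbachol; higher B-score means a larger calcium signal and so more RGS4 inhibition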
Target sequence (P49798 whole entry, looked up): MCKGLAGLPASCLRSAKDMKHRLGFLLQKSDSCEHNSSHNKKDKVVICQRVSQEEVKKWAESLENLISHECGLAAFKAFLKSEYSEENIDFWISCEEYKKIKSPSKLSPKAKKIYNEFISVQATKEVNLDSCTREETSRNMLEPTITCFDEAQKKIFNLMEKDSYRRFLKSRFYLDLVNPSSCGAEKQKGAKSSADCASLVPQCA
Kir21 inh: inhibitors of mouse Kir2.1 inward-rectifier potassium channel; HEK293-Kir2.1, FluxOR thallium flux fluorescence; stronger effect = lower value; B-score at 10 µM; 310,000 tested, 0.85% active;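 active means fluorescence ratio B-score at or below minus 3 SD of library scores, with starting-brightness B-score within 2 SD, cut at about -4.2 in these data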;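 further: channel flux triggered by added potassium and thallium sulfate stimulus; B-score of peak minus minimum fluorescence over baseline after thallium stimulus; more negative B-score means stronger Kir2.1 block with less thallium influx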
Target sequence (P35561 whole entry, looked up): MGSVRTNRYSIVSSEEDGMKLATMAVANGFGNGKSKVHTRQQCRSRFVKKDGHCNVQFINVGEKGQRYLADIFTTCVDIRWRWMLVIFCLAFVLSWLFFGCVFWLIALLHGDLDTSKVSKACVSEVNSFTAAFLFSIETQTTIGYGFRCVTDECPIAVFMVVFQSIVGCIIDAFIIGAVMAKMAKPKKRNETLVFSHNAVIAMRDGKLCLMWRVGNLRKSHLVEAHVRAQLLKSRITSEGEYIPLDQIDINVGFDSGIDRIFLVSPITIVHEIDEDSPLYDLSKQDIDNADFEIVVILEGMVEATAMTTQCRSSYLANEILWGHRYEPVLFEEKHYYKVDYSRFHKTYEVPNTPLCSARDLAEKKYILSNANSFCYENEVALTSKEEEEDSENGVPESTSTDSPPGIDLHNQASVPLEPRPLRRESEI
MrgX1 ant reconf: MrgX1 receptor antagonists, duplicate retest, confirmation, HEK293 cells, Fluo-4 calcium flux | shares compounds with MrgX1 antagonist | BAM8-22 calcium flux; stronger effect = lower value | remaining BAM8-22 calcium response % of control (stronger effect = lower value), % at 10 µM | 2,300 tested, 19% active | AID 602420, 2012;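 active means remaining agonist calcium response no higher than 100% minus 3 SD of agonist-only control wells, with starting fluorescence near control levels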;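 further: agonist BAM8-22 given at a near maximal EC90 to ECmax level; peak minus minimum fluorescence divided by baseline after agonist addition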
HEK293 Ca flux: nonspecific calcium signal in parental HEK293, confirmation, counter-screen for MrgX1 antagonist project, parental HEK293 cells, Fluo-4 calcium flux; Fluo-4 calcium fluorescence, FDSS; fluorescence ratio F(max-min)/F0 at 10 µM; 4,000 tested, 2% active; shares compounds with MrgX1 antagonist;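 active means duplicate-averaged calcium fluorescence ratio at least three times the standard deviation of buffer wells, a nonspecific response in parental cells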
HEK293 Ca counter: calcium response in parental HEK293 cells, primary screen, counter-screen for MrgX1 allosteric activator project, cell-based, Fluo-4 calcium flux, duplicate; 4,000 tested, 0.4% active; fluorescence ratio F(max-min)/F0 at 10 µM; shares compounds with MrgX1 antagonist; AID 624114, 2012; Fluo-4 fluorescence ratio; stronger effect = higher value;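 active means calcium fluorescence ratio, averaged over duplicates, at least 3 SD of the buffer-well ratio, meaning a nonspecific response in receptor-free cells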;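 further: untransfected parental HEK293 lacking MrgX1 used as counterscreen for MrgX1 allosteric activators; fluorescence change taken during the second addition on a kinetic imager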
HEK293 Ca cntr2: calcium response in parental HEK293 cells, primary screen, counter-screen for MrgX1 agonist project, cell-based, Fluo-4 calcium flux, duplicate, agonist mode; shares compounds with MrgX1 antagonist; 4,000 tested, 8.7% active; Fluo-4 calcium fluorescence (FDSS); stronger effect = higher value; fluorescence ratio F(max-min)/F0 at 10 µM; AID 624115, 2012;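 active means calcium fluorescence ratio at least three times the spread of buffer wells, meaning a non-specific response in parental cells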
A number is an active result; - = inactive; . = not tested or not shown. Most compounds without a hit are left out; they make up all but 4.1% or so of the library.

SMILES | MrgX1 ag | RGS4 act | MrgX1 allo act | MrgX1 antagonist | RGS4 inh | Kir21 inh | MrgX1 ant reconf | HEK293 Ca flux | HEK293 Ca counter | HEK293 Ca cntr2
CCOC(=O)Cc1csc(NS(=O)(=O)Cc2ccccc2)n1 | - | - | - | -12 | - | - | - | - | - | -
CC1CCCCN1S(=O)(=O)c1ccc(C(=O)Nc2nnc(-c3ccncc3)o2)cc1 (centres undefined) | - | - | - | - | - | - | . | . | . | .
COc1ccc(OC)c(C(=O)c2c(C)oc3cc(Br)c(O)c(CN(C)C)c23)c1 | - | - | - | - | - | - | . | . | . | .
Cn1c(SCC(=O)Nc2ccc3c(c2)OCCO3)nnc1-c1ccco1 | - | - | - | -4.9 | - | - | - | - | - | -
COCC(=O)Nc1nnc(COc2ccc(Cl)cc2)s1 | - | - | - | -7.07 | - | - | - | - | - | -
COc1ccc(-c2csc(-c3cccs3)n2)c(OC)c1 | - | - | - | - | - | - | . | . | . | .
CC1CCCCN1c1ncnc2ccccc12 (centres undefined) | - | - | - | - | - | - | . | . | . | .
Cc1cc(C)c2c(CN3CCN(Cc4ccccc4)CC3)cc(=O)oc2c1 | - | - | - | - | - | - | . | . | . | .
COc1cccc(CNC(=O)CCc2nnc3ccc(NCCCN4CCCC4=O)nn23)c1 | - | - | - | - | - | - | . | . | . | .
COc1ccc(-n2ncc3c(=O)n(CC(C)=O)cnc32)cc1 | - | - | - | - | - | - | . | . | . | .
O=C(Nc1ccc2cn[nH]c2c1)c1c(Cl)cccc1Cl | - | - | - | - | - | - | . | . | . | .
N#Cc1ccccc1S(=O)(=O)N1CCN(CC(=O)NC(=O)NC2CCCCC2)CC1 | - | - | - | -6.3 | - | - | - | - | - | -
O=C(NCCCN1CCOCC1)c1cccs1 | - | . | - | -8.8 | . | . | 79% | - | - | -
COCc1[nH]nc2c1C(c1ccc(OC)c(OC)c1)C(C#N)=C(N)O2 (centres undefined) | - | - | - | - | - | - | . | . | . | .
Nc1nc(/C=C/c2cccnc2)nc(-c2ccccc2O)n1 | - | - | - | -4.8 | - | - | - | - | - | -
O=C(COC(=O)COc1ccccc1)NCCc1ccccc1 | - | - | - | -5.2 | - | - | - | - | - | -
CNc1cc(CS(=O)c2ccccc2)nc(-c2ccccc2)n1 (centres undefined) | - | - | - | - | - | - | . | . | . | .
COC(=O)c1sc(-c2ccc(C(C)(C)C)cc2)cc1NC(=O)CCC(=O)O | - | - | - | -6.6 | - | - | 58% | - | - | -
O=c1[nH]c(C(F)(F)F)nc2c1nnn2Cc1ccccc1F | - | - | - | -5.2 | - | - | - | - | - | -
Cc1cccc(C)c1NC(=O)CSc1ncnc2nc[nH]c12 | - | - | - | -4.7 | - | - | - | - | - | -
Cc1csc(SCC(=O)Nc2ccc(Cl)cn2)n1 | - | - | - | - | - | - | . | . | . | .
CCCN(CC(=O)Nc1ccccc1OC)C(=O)c1cc(S(=O)(=O)NCc2ccccc2)ccc1C | - | - | - | - | - | - | . | . | . | .
CCOc1ccc(Cl)cc1/C=C1/C(=O)ON=C1C | - | - | - | - | - | - | . | . | . | .
O=C(Nc1nsc(-c2ccccc2)n1)c1cccs1 | - | - | - | -10 | - | - | - | - | - | -
CC(C)N(CC#CCC1(O)c2ccccc2-c2ccccc21)CCO | - | - | - | -6 | - | - | - | - | - | -
SMILES | MrgX1 ag | RGS4 act | MrgX1 allo act | MrgX1 antagonist | RGS4 inh | Kir21 inh | MrgX1 ant reconf | HEK293 Ca flux | HEK293 Ca counter | HEK293 Ca cntr2
O=C(O)C1Cn2c(nc3c(c2=O)C2(CCCC2)Cc2ccccc2-3)S1 (centres undefined) | - | - | - | - | - | - | . | . | . | .
COc1cc(C)c(/C=C(\C#N)C(=O)Nc2cccc(C)c2)cc1C(C)C | - | - | - | - | - | - | . | . | . | .
CC(=O)Nc1ccccc1Nc1nc(NCCO)nc(N2CCCC2)n1 | - | - | - | -8.3 | - | - | - | - | - | -
Cc1nn(C)c(Cl)c1CN1CCN(C2CCCC2)C(CCO)C1 (centres undefined) | - | - | - | -11 | - | - | - | - | - | -
COc1ccc(C)cc1S(=O)(=O)N(CC(=O)N1CCCC1)c1ccccc1 | - | - | - | -5.8 | - | - | - | - | - | -
CCCC1=C(C(=O)OCC)C(c2ccncc2)n2ncnc2N1 (centres undefined) | - | - | - | -6.1 | - | - | - | - | - | -
COC(=O)c1cc(NC(=O)C2COc3ccccc3O2)cc(C(=O)OC)c1 (centres undefined) | - | - | - | - | - | - | . | . | . | .
CCOc1ccccc1NC(=O)CSc1nnc(-c2ccco2)o1 | - | - | - | - | - | - | . | . | . | .
O=c1cc(CSc2ccc(Cl)cc2)nc(N2CCCCC2)[nH]1 | - | - | - | -7.1 | - | - | - | - | - | -
COc1ccc(OC)c(-n2c(SCC(N)=O)nnc2-c2c[nH]c3ccccc23)c1 | - | - | - | -6.7 | - | - | - | - | - | -
Cc1ccc(CN2CCN(C(=O)c3ccncc3)CC2)cc1 | - | - | - | -4.7 | - | - | - | - | - | -
COc1ccccc1NC(=O)CN1C(=O)NC2(CCCCCCC2)C1=O | - | - | - | - | - | - | . | . | . | .

Screens: PubChem, Johns Hopkins Ion Channel Center
